SENP8 block-1: SENP8 protease inhibitors, primary screen, biochemical, luminescence. AID 2540, 2010. inhibition, % at 10 µM. hit rate 1.2% among 330,000. purified SENP8, Z-RLRGG-aminoluciferin cleavage; in the data active means inhibition above about 50%
Target sequence (Q96LD8 whole entry, looked up): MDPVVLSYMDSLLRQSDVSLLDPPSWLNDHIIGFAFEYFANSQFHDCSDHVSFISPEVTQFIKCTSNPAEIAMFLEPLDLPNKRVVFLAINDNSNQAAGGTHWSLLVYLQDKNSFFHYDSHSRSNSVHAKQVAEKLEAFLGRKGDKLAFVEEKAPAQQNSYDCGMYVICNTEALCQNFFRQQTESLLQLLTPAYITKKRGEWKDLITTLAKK
SENP8 block-2: human SENP8 protease inhibitors, primary screen, biochemical, fluorescence, Nedd8 protein substrate, uHTS. AID 602440, 2012. hit rate 0.64% among 360,000. recombinant SENP8. Sentrin-specific protease 8 (Homo sapiens), Q96LD8. inhibition, % at 20 µM; in the data active means inhibition mostly above about 40%, no sharp cut-off; inactive means mostly below about 27%
Platelet DG rel: inhibitors of platelet dense granule secretion, primary screen, cell-based, MLPCN, human platelets; hit rate 0.22% among 300,000; human platelet-rich plasma, SFLLRN dense granule ATP release, luminescence; inhibition, %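 (compounds screened at 7.5 µM in platelet-rich plasma)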; AID 1663, 2009;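 active means mean replicate score, as percent of positive control, at or above 50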
SENP6 inh: SENP6 protease inhibitors, primary screen, biochemical, luminescence, uHTS. Recombinant SENP6 catalytic domain, aminoluciferin luminescence. hit rate 1.8% among 330,000. AID 2599, 2010. inhibition, % at 10 µM;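 active means inhibition above about 50% at the single tested dose, limit read from the data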;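 further: plate controls were DMSO wells with enzyme for no effect and DMSO wells lacking enzyme for full effect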
SENP7 block: SENP7 protease inhibitors, primary screen, biochemical, luminescence, uHTS | recombinant SENP7, Z-RLRGG-aminoluciferin luminescence, 40 min | inhibition, % at 5 µM | Sentrin-specific protease 7 (Homo sapiens), Q9BQF6 | hit rate 1.5% among 330,000;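 active means inhibition above about 50% at the single test dose, limit read from the data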;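 further: plate controls were DMSO with enzyme for no effect and no enzyme buffer wells for full effect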
SENP1 inh: human SENP1 catalytic domain inhibitors, primary screen, biochemical, FRET, uHTS; inhibition, % at 10 µM; hit rate 0.21% among 360,000; AID 624204, 2012; recombinant SENP1 catalytic domain, CyPet-SUMO1-YPet FRET cleavage;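 active means inhibition at least 30% at 10 µM, raw YFP signal under a set limit, fluorescence ratio 0.5 to 1.5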;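 further: 0% = enzyme with DMSO and 100% = no enzyme wells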
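Material: hSENP1 catalytic domain, recombinant; medium: Tris pH 8 with BME, BSA, NP40 and catalase; compound: single concentration of 10 µM compound, 0.5% DMSO final; technique: FRET read of cyan and yellow fluorescence; timing: 50 min enzyme reaction, room temperature, light-protected; reagent: SFCypet-SUMO1-SFYpet substrate at 25 nM; control set: no-enzyme low, enzyme-DMSO high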
SENP8 conf: SENP8 protease inhibitors, retest, confirmation, biochemical, luminescence, single concentration; inhibition, % at 12.5 µM; Recombinant SENP8, Z-RLRGG-aminoluciferin luminescence, 60 min; shares compounds with SENP7 block; hit rate 40% among 6,200;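 active means mean inhibition across replicates above about 50%, limit read from the data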
SENP6 confirm: SENP6 protease inhibitors, confirmation, biochemical, luminescence, single concentration; inhibition, % at 12.5 µM; recombinant SENP6, Z-RLRGG-aminoluciferin luminescence; hit rate 58% among 6,200; AID 488915, 2010; shares compounds with SENP7 block
SENP7 conf: SENP7 protease inhibitors, retest, confirmation, biochemical, luminescence, single concentration | shares compounds with SENP7 block | recombinant SENP7, Z-RLRGG-aminoluciferin luminescence, 40 min | inhibition, % at 12.5 µM | hit rate 69% among 6,200 | AID 488917, 2010
Casp3 SENP sel: caspase-3 protease inhibitors, confirmation, selectivity assay for SENP inhibitor project, biochemical, single concentration; inhibition, % at 12.5 µM; hit rate 60% among 6,200; AID 488918, 2010; shares compounds with SENP7 block; purified caspase-3, Z-DEVD-aminoluciferin luminescence, 60 min;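 active means mean inhibition above about 50%, limit read from the data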;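 further: plate controls were enzyme with DMSO for no effect and wells without caspase-3 for full effect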
Luc interf: interferes with luciferase luminescence in SENP counter-screen. shares compounds with SENP7 block. Pre-incubated SENP8/Z-RLRGG-aminoluciferin, luciferase luminescence interference. inhibition, % at 12.5 µM. hit rate 39% among 6,200. AID 488919;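 active means mean inhibition above about 50% when retested at one dose, limit read from the data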;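 further: plate controls were DMSO wells with completed reaction for no effect and substrate without enzyme for full effect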
Starred values were filed as active, the others as inactive; . = no result given. Most compounds without a hit are left out; they make up all but 2.6% or so of the library.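 How the source made its calls, unless noted: active means mean inhibition above about 50% in the one-dose retest (limit read from the data); inactive means the rest.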

SMILES | SENP8 block-1 | SENP8 block-2 | Platelet DG rel | SENP6 inh | SENP7 block | SENP1 inh | SENP8 conf | SENP6 confirm | SENP7 conf | Casp3 SENP sel | Luc interf
O=C(Nc1ccc(Cl)cc1)Nc1cccc(C(=O)O)c1 | 95* | 14 | 7 | 95* | 97* | 3 | 99* | 99* | 104* | 87* | 98*
N#Cc1c(N)nc(SCc2ccncc2)c(C#N)c1-c1cccs1 | -7 | -62 | 6 | -9 | -3 | 3 | . | . | . | . | .
Cc1ccc(C)c(NC(=S)Nc2cccnc2)c1 | -1 | -8 | -4 | 15 | 9 | 3 | . | . | . | . | .
Brc1ccccc1-n1nnc(-c2nccs2)n1 | 55* | 16 | -4 | 61* | 56* | 2 | 46 | 45 | 79* | 66* | 65*
N/C(=N\OC(=O)c1ccncc1)c1cccc([N+](=O)[O-])c1 | -3 | 9 | -14 | 25 | -12 | 3 | . | . | . | . | .
COc1cc(NC(=O)CSc2ncnc3scc(-c4ccccc4)c23)c(C(=O)O)cc1OC | -2 | -11 | -17 | 8 | 0 | -3 | . | . | . | . | .
Cn1c(N)nc(N)c(NC=O)c1=O | . | 0 | . | . | . | -8 | . | . | . | . | .
